Assay results: PubChem BioAssay AID588365 (Broad Institute, 2011)
Activity calls are given as the source filed them.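 Rule for the calls: active = compounds lowering cell ATP signal whose fitted half-maximal concentration is at most ten times the top tested dose; inconclusive = flat curve losing 30 to 70 percent, or poor fit; inactive = the rest.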

Columns and labels:
[1] = viability loss of HeLa cells by ATP content – CellTiter-Glo, 24 h, dry powder, cytotoxicity control, dose response (AID 588365); conditions: HeLa viability, CellTiter-Glo ATP luminescence, 24 h; at 35 µM (top of the series)
Outline: (§1)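 Technique – CellTiter-Glo ATP luminescence · Test system – human HeLa cell line, viability by cellular ATP · Doses – compound dose series · Buffer or medium – phenol-red-free DMEM, 10% FBS · Controls – DMSO as neutral control, mitoxantrone as cytotoxic positive control · Times – 24 h at 37 °C, 10 min reagent step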

[2] = tested on: HeLa viability, CellTiter-Glo ATP luminescence, 24 h; assay: as above
Outline: as §1

Q: Which activity change, negative = cytotoxicity [1] does the source give for `O=C1/C(=C/c2ccco2)Oc2c1ccc(O)c2CN1CCCCC1` here?
A: The activity change, negative = cytotoxicity was 4.06% (inactive).

Q: With `Nc1c(C(=O)Nc2ccccc2F)sc2nc(Cc3ccccc3)cc(C(F)(F)F)c12` as the compound, how does the activity change, negative = cytotoxicity [1] read?
A: The activity change, negative = cytotoxicity was 0.381% (inactive).

Q: Which activity change, negative = cytotoxicity [1] does the source give for `Nc1c(/C=C2\C=CC(=O)C(O)=C2)c(=O)nc2sc(CC(=O)N3CCCCC3)nn12` here?
A: The activity change, negative = cytotoxicity was -8.24% (inactive).

Q: For `COC(=O)c1ccccc1NC(=O)CCS(=O)(=O)c1ccc(Br)cc1`, which activity change, negative = cytotoxicity [1] is on record?
A: The activity change, negative = cytotoxicity was -2.03% (inactive).

Q: Which activity change, negative = cytotoxicity [1] does the source give for `O=C(O)CC(C(=O)O)N1C(=O)/C(=C/C=C/c2ccco2)SC1=S` (stereo unspecified) here?
A: Its activity change, negative = cytotoxicity is 4.8% (inactive).

Q: Which activity change, negative = cytotoxicity [1] does the source give for `CCC(=O)Oc1ccc2c(c1)O/C(=C\c1ccco1)C2=O` here?
A: Its activity change, negative = cytotoxicity is -1.46% (inactive).

Q: Which activity change, negative = cytotoxicity [1] does the source give for `CSc1ccc(/C=N/Nc2cccc(C(=O)O)c2)cc1` here?
A: Its activity change, negative = cytotoxicity is -3.96% (inactive).

Q: Which activity change, negative = cytotoxicity [1] does the source give for `CC1=NN(c2cccc(C(=O)O)c2)C(=O)/C1=C\C=C\c1ccco1` here?
A: The activity change, negative = cytotoxicity was -14.3% (inactive).

Q: With `O=c1c(O)cccc2cc(O)c(O)c(O)c12` as the compound, how does the AC50 [2] read?
A: The AC50 was 16.1 µM.

Q: Which activity change, negative = cytotoxicity [1] does the source give for `O=C1CCCC(O)=C1N=Nc1ccc(C(=O)O)cc1` here?
A: Its activity change, negative = cytotoxicity is -7.5% (inactive).

Q: With `Clc1ccc(-c2nnc3sc(-c4ccc(Br)o4)nn23)cc1` as the compound, how does the activity change, negative = cytotoxicity [1] read?
A: Its activity change, negative = cytotoxicity is -0.723% (inactive).

Q: Which activity change, negative = cytotoxicity [1] does the source give for `CN(C)S(=O)(=O)c1cc(C(=O)NC2CCSc3ccccc32)ccc1Cl` (stereo unspecified) here?
A: Its activity change, negative = cytotoxicity is -9.03% (inactive).

Q: With `O=C(O)CCCCCn1c(SCC(=O)c2ccc(O)c(O)c2)nc2ccsc2c1=O` as the compound, how does the activity change, negative = cytotoxicity [1] read?
A: Its activity change, negative = cytotoxicity is -3.5% (inactive).

Q: With `O=C(O)C1Nc2c(O)cc(Cl)c([N+](=O)[O-])c2C2C=CCC12` (stereo unspecified) as the compound, how does the activity change, negative = cytotoxicity [1] read?
A: The activity change, negative = cytotoxicity was -4.48% (inactive).

Q: For `O=C(O)CCNc1ccc(NCCC(=O)O)c2c1C(=O)c1ccccc1C2=O`, which AC50 [2] is on record?
A: Its AC50 is 36.1 µM.

Q: For `CC1(C)[C@@H](O[C@H]2O[C@H](C(=O)O)[C@@H](O)[C@H](O)[C@H]2O[C@@H]2O[C@H](C(=O)O)[C@@H](O)[C@H](O)[C@H]2O)CC[C@]2(C)[C@H]3C(=O)C=C4[C@@H]5C[C@@](C)(C(=O)O)CC[C@]5(C)CC[C@@]4(C)[C@]3(C)CC[C@@H]12`, which activity change, negative = cytotoxicity [1] is on record?
A: The activity change, negative = cytotoxicity was -1.78% (inactive).
